Source: PubChem (several laboratories)
This is a sample that favours compounds with a hit; in the whole collection about 2.1% have one here.
m-calpain inh: blocks pig calpain II enzyme activity; purified calpain II, fluorogenic peptide substrate, 30 min; inhibition, % at 16 µM; 0.37% of 220,000 active;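 active means inhibition above about 50%, limit read from the data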
FAS TE block: inhibitors of human fatty acid synthase thioesterase domain; P49327; recombinant FAS-TE, OMFH fluorogenic substrate, fluorescence endpoint; inhibition, % at 15 µM; 0.67% of 360,000 active; AID 602261;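 active means compounds whose normalised, plate-corrected inhibition of enzyme fluorescence in the single-dose primary screen is 50% or more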
RanGTP-Impb inh: inhibitors of RanGTP-importin-beta interaction, primary screen, biochemical, FRET, CFP-Ran, YFP-importin-beta, homogeneous; cell-free CFP-Ran/YFP-importin-beta FRET ratio; inhibition, % (concentration not given with the values); 1.1% of 300,000 active; AID 2216;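 active means more than half of the replicate wells show a fall in the fluorescence ratio signal beyond about 16%, limit read from the data, passing the limit was not always enough; inconclusive means exactly half of the replicate wells pass the set limit; inactive means fewer than half of replicates pass the limit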
Runt-SMMHC FRET: Runt domain-CBFb-SMMHC interaction inhibition. inhibition, % at 20 µM. Q01196+Q13951. 0.74% of 220,000 active. AID 1434. Cerulean-Runt/Venus-CBFb-SMMHC FRET ratio 530/480, 1 h;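 active means mean inhibition across duplicate retests at 20 µM reaching about 50%, limit read from the data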;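 further: inhibitors lower the FRET ratio by blocking Runt binding to CBFb-SMMHC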
Target sequence (Q01196 whole entry, looked up, the tested form may be a part): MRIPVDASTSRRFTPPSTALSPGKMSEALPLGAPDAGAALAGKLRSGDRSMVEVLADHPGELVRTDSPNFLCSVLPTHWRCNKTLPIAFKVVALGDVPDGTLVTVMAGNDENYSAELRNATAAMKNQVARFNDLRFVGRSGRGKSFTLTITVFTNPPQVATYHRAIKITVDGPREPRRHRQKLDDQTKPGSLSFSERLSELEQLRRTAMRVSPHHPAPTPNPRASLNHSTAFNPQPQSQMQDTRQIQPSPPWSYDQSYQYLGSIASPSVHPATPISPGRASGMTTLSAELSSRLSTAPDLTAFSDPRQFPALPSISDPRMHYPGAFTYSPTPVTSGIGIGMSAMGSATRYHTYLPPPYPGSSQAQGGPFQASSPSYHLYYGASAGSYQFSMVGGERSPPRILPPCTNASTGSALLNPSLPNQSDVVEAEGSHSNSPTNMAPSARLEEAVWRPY
Target sequence (Q13951 whole entry, looked up, the tested form may be a part): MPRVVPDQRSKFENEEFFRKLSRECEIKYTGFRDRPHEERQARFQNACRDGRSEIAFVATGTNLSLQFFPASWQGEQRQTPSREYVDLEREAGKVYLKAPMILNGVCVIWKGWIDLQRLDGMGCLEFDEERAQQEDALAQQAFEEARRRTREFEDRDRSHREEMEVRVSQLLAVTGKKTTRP
Runt-CBFb FRET: blocks binding of human RUNX1 Runt domain to CBFb | inhibition, % at 20 µM | Cerulean-Runt/Venus-CBFb FRET ratio 530/480, 1 h | 0.46% of 220,000 active;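 active means inhibition over about 50% at 20 µM in the single-dose screen, limit read from the data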
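Schedule: protein complex preformed 1 h, compound exposure 1 h, room temperature, dark; test system: Cerulean-labeled Runt domain protein; amount: 100 nM per protein; buffer or medium: Tris 50 mM pH 7.5, KCl, K2SO4, 0.01% BSA; read-out: loss of energy transfer signal; detection: FRET fluorescence; controls: 5 µM unlabeled CBFb as full-inhibition high control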
FAS-TE conf: FAS thioesterase (human) inhibition, confirmation. 45% of 2,300 active. inhibition, % at 15 µM. shares compounds with FAS TE block. recombinant FAS-TE, OMFH fluorogenic substrate, fluorescence;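 active means compounds inhibiting the enzyme by at least 50% at 15 µM in any one of the replicates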
Large screens that a line does not name were inactive (follow-up assays come after a bar, where shown).

Cc1cccc(NC(=O)CNC(=O)COC(=O)c2ccc(C(C)(C)C)cc2)c1C	FAS TE block 63.8 (no result: m-calpain inh, RanGTP-Impb inh, Runt-SMMHC FRET, Runt-CBFb FRET) | FAS-TE conf 51.3
Cc1ccc(/C=N/c2sc3c(c2C(N)=O)CCCC3)o1	none
C=CCn1cc(C(=O)NCc2ccco2)c(=O)c2cc(S(=O)(=O)N3CCCCCC3)ccc21	FAS TE block 61.1 | FAS-TE conf 69.8
Cc1cccc(-n2cnc3c(sc4nc(N5CCOCC5)c5c(c43)CCCC5)c2=O)c1	FAS TE block 65.9 | FAS-TE conf inactive
Cc1nc(N2CCN(C(=O)c3ccco3)CC2)c(C#N)c2c1CCCC2	none (no result: m-calpain inh, Runt-SMMHC FRET, Runt-CBFb FRET)
COc1ccc(CNC(=O)/C=C/c2cc([N+](=O)[O-])ccc2OC(F)F)cc1OC	FAS TE block 74.9 | FAS-TE conf 78.2
O=C1C2C3C=CC(c4ccccc4)(C2C(=O)N1c1cccc(Cl)c1)C1C(=O)N(c2cccc(Cl)c2)C(=O)C31 (stereo unspecified)	FAS TE block 65.2 | FAS-TE conf inactive
C/C(=N/NC(=O)CNC(=O)CCc1ccccc1)c1ccc(Cl)c(Cl)c1	none
COc1ccc([N+](=O)[O-])cc1NC(=O)N(C)Cc1ccco1	FAS TE block 51.0, RanGTP-Impb inh inconclusive | FAS-TE conf 41.8
CC(Oc1ccccc1)C(=O)N=C1SC2CS(=O)(=O)CC2N1c1ccc(F)cc1 (stereo unspecified)	none (no result: m-calpain inh, Runt-SMMHC FRET, Runt-CBFb FRET)
CCn1cc(C(=O)NCc2ccco2)c(=O)c2cc(S(=O)(=O)N3CCC(C)CC3)ccc21	FAS TE block 74.5 | FAS-TE conf 83.7
O=C(NNc1cccc([N+](=O)[O-])c1)/C(=C\c1cccnc1)NC(=O)c1ccccc1	FAS TE block 66.3 | FAS-TE conf 64.5
Cc1ccc(NC(=O)CSc2nncn2N)cc1C	none (no result: m-calpain inh, Runt-SMMHC FRET, Runt-CBFb FRET)
CC(C)C(NS(=O)(=O)c1cccc(C(F)(F)F)c1)C(=O)NCc1cccs1 (stereo unspecified)	none (no result: m-calpain inh, RanGTP-Impb inh, Runt-SMMHC FRET, Runt-CBFb FRET)
CC(NC(=O)COC(=O)c1cc(=O)c2ccccc2o1)c1ccccc1 (stereo unspecified)	none (no result: m-calpain inh, RanGTP-Impb inh, Runt-SMMHC FRET, Runt-CBFb FRET)
CCn1cc(C(=O)NCc2ccco2)c(=O)c2cc(S(=O)(=O)N3CCCCCC3)ccc21	FAS TE block 77.6 | FAS-TE conf 58.4
COc1ccc(NC(=O)Nc2c(C)n(C)n(-c3ccccc3)c2=O)cc1	none
Cc1cccc(NC(=O)c2cc3c(=O)n4ccccc4nc3n(CC(C)C)c2=N)c1	none
O=C(Nc1ncc(S(=O)(=O)c2ccc([N+](=O)[O-])cc2)s1)c1cccc2ccccc12	FAS TE block 55.8 | FAS-TE conf inactive
COc1ccc(Cc2[nH]n3c(=O)c(Cl)c(C)nc3c2-c2ccccc2)cc1	none
Cc1ccc(C(=O)N2CCC3(CC2)Oc2ccc(F)cc2C(=O)C32CC(c3ccc(Cl)cc3)=NO2)s1 (stereo unspecified)	FAS TE block 87 | FAS-TE conf inactive
CC(=O)c1ccc(NC(=O)CSc2nnc3ccc(-c4ccccn4)nn23)cc1	none (no result: m-calpain inh, Runt-SMMHC FRET, Runt-CBFb FRET)
O=C(O)c1cccc(S(=O)(=O)N2CCN(c3ccccn3)CC2)c1	none (no result: m-calpain inh, Runt-SMMHC FRET, Runt-CBFb FRET)
N#Cc1c(-c2ccccc2)c(-c2ccccc2)nn(CC(=O)NNC(=O)Nc2ccc(Cl)cc2)c1=O	FAS TE block 76.2 | FAS-TE conf 78.3
COc1ccc([N+](=O)[O-])cc1NC(=O)Nc1ccccc1	FAS TE block 58.4 | FAS-TE conf 62.4
Nc1nc(NCC(=O)O)nc(NCc2ccccc2)c1[N+](=O)[O-]	none (no result: m-calpain inh, Runt-SMMHC FRET, Runt-CBFb FRET)
CCN(Cc1ccncc1)Cc1cn[nH]c1-c1cc(OC)c(OC)c(OC)c1	none
